Assay outcomes as filed in PubChem.
miR122 inh – miR-122 Renilla sensor signal increase in Huh7, primary screen, miR-122 inhibitor project, cell-based, single point, plate reader; AID 602342, 2012; activation (reporter increase), % at 12.5 µM; 340,000 compounds, 0.3% hits; Huh7 miR-122 Renilla luciferase sensor, 48 h; neutral wells = 0, positive control = 100;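 active means mean replicate activation score at least 90 and every replicate individually at or above 90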;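 further: higher luciferase means less miR-122 activity so hits act as miR-122 inhibitors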
E-sel inducer – E-selectin induction in HUVECs, primary screen, imaging, HUVEC, immunofluorescence imaging, single point; P16581; normalized: neutral wells 0, TNF-alpha wells 100; activation, % at 7.58 µM; 260,000 compounds, 0.37% hits;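 active means mean E-selectin-positive cell signal at least 10% of the positive control, reached in at least 60% of replicates, without over 20% cell loss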
Target sequence (P16581 whole entry, looked up): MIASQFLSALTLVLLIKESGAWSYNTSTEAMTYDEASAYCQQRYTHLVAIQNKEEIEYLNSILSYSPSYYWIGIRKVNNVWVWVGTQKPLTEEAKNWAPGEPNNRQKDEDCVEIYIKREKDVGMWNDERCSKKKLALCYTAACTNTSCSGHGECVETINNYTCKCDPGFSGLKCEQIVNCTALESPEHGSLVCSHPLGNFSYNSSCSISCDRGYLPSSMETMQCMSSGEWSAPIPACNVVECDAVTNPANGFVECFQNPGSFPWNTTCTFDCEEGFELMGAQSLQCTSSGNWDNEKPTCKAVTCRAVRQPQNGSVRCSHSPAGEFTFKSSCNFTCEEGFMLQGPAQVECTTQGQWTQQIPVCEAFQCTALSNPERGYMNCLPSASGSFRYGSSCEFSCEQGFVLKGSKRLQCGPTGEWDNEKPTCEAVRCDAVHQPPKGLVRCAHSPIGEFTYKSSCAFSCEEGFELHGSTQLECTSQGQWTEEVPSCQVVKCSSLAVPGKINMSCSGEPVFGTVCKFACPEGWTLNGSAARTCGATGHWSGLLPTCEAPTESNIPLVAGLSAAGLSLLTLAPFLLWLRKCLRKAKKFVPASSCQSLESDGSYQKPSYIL
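System: HUVEC, human umbilical vein endothelial cells; quantity: 3,000 cells/well; buffer or medium: EGM-2 medium, gelatin-coated wells; dosing: single-point compound dose; detection: immunofluorescence imaging; evaluation: % PE-positive cells; benchmarks: TNF-alpha, DMSO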
GSIS activator – GLuc luminescence reporter in INS-1E cells, primary screen for activators of glucose-dependent secretion of insulin; INS-1E GLuc reporter insulin secretion, 2-3 h; activation, % at 16.6 µM; 370,000 compounds, 0.61% hits;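 active means lowest replicate activation of at least 40%, so every replicate reaches that level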
ERAP1 inh – human ERAP1 aminopeptidase inhibitors, primary screen, biochemical, single point, plate reader. Endoplasmic reticulum aminopeptidase 1 (Homo sapiens), Q9NZ08. recombinant ERAP1, Leu-AMC fluorescence, 60 min. inhibition, % at 10.7 µM. 340,000 compounds, 0.15% hits;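 active means mean replicate inhibition of at least 30%, or all replicates individually reaching that 30% level; inactive means mean below 30% and not every replicate reaching it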
F508del corr – F508del CFTR correction, initial screen, CFBE line, single point; CFBE cells, YFP halide quenching; stimulated with forskolin plus potentiator P3; % fluorescence drop versus neutral controls; activity (quench increase), % at 7.58 µM; 350,000 compounds, 0.36% hits;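 active means mean added fluorescence quench of at least 8% versus neutral control, with both replicates also reaching 8%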;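 further: cells transiently co-express mutant CFTR-F508del with the halide-sensitive YFP; corrector assay measuring rescue of mutant channel to the surface after 24 h compound exposure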
DENV2 CPE – inhibitors of DENV2 cytopathic effect, primary screen, cell-based, plate reader, single concentration. DENV2-infected cells, cytopathic effect rescue. CPE inhibition, % at 9.99 µM. 350,000 compounds, 1.7% hits; in the data active means CPE inhibition above about 20%, passing the limit was not always enough; tested in BHK-21 cells
Hits are given with their value; n = inactive; x = no result given; ! = not confirmed by another sample. Compounds with a hit are over-represented: about 2.6% of the library has one in this group of screens.

SMILES	miR122 inh	E-sel inducer	GSIS activator	ERAP1 inh	F508del corr	DENV2 CPE
COc1ccc2oc(C(=O)N3CCN(C(c4ccccc4)c4ccccc4)CC3)c(C)c2c1	n	x	n	n	n	n
COC(=O)c1cnn(-c2nc(-c3ccccc3)cs2)c1N	n	n	45	n	n	n
N#C[C@H]1[C@H](c2ccccc2C2=CCCC2)[C@@H](CO)N1C(=O)NC1CCCC1	x	n	n	n	n	n
CNc1nc(N)c([N+](=O)[O-])c(NCc2ccccc2)n1	n	n	n	n	x	76
C[C@@H]1CN([C@H](C)CO)C(=O)c2cc(C#CC3CC3)cnc2O[C@H]1CN(C)C(=O)C1CCCCC1	n	n	n	x	n	x
COc1ccc(S(=O)(=O)N2N=C(C)Oc3ccccc3C2=O)cc1	123.2	x	x	x	x	x
O=C(CN1CCOCC1)N1CCCCN2[C@H](C1)[C@@H](c1ccc(C#Cc3ccccc3F)cc1)[C@@H]2CO	n	n	n	n	n	n
CN1C(=O)c2cc(NC(=O)c3ccc(F)c(F)c3)ccc2OC[C@@H]2O[C@@H](CC(=O)N3CCOCC3)CC[C@@H]21	n	n	n	n	n	n
O=C(c1cccc(S(=O)(=O)N2CCOCC2)c1)N1CCCC(C(F)(F)F)C1 (stereo unspecified)	n	x	n	n	10	n
COc1ccc(NC(=O)N(C)C[C@@H]2OCCCC[C@H](C)Oc3ccc(NC(=O)Nc4cccc5ccccc45)cc3C(=O)N([C@H](C)CO)C[C@@H]2C)cc1	n	n	n	x	n	n
O=C(c1ccc(F)cc1)N1CC(=O)N2[C@@H](CO)[C@@H](c3ccc(C#CC4CC4)cc3)[C@@H]2C1	x	n	n	n	n	n
COc1cc(-c2cc(=O)c3ccc(O)cc3o2)cc(OC)c1OC	n	x	x	x	n	n
COc1ccc(S(=O)(=O)N(C(=O)C(C)C)c2ccc3oc(=O)sc3c2)cc1	n	x	n	n	11	n
Cc1ccc(-c2ccc3c(c2)O[C@H](CN(C)Cc2ccncc2)[C@@H](C)CN([C@H](C)CO)S3(=O)=O)cc1	n	n	n	n	n	n
Cn1c(SCC(=O)N2CCCC2)nc2ccccc21	x	n	n	n	n	n
Cc1ccc(NC(=O)COc2ccc(Br)cc2CO)cc1	284	x	x	x	x	x
CCOC1=C2CN(S(=O)(=O)c3ccc(C)cc3)[C@H](c3ccccc3)C[C@H]2[C@H]2C(=O)N(c3ccccc3)C(=O)[C@H]2C1	n	x	n	x	n	49
CCOC(=O)c1ccc(S(=O)(=O)N2CCC(C(=O)Nc3nnc(C)o3)CC2)cc1	n	n	58	n	n	n
CN1C(=O)c2cc(NC(=O)Nc3cccc(Cl)c3)ccc2OC[C@H]2O[C@H](CC(=O)NCCc3ccncc3)CC[C@@H]21	n	n	n	n	n	n
CCOC(=O)c1ccc(S(=O)(=O)N2CCC(C(=O)OCC)CC2)cc1	x	x	n	n	n	x
OC[C@@H]1[C@@H](c2ccc(-c3ccc(F)cc3)cc2)[C@@H]2CN(Cc3ccccn3)CCCCN12	n	n	n	n	n	63
Cc1cccc(NC(=O)CN2CCN(C(=O)CN3C(=O)NC4(CC(C)CC(C)(C)C4)C3=O)CC2)c1C (stereo unspecified)	n	n	n	n	8.8	n
CCCNC(=O)N1CC2(C1)CN(C(=O)CCC)[C@@H](CO)c1[nH]c3cc(OC)ccc3c12	x	n	n	x	n	22
C[C@H]1CN([C@@H](C)CO)S(=O)(=O)c2ccc(-c3ccc(C#N)cc3)cc2O[C@@H]1CN(C)Cc1cccc(F)c1	n	n	n	n	n	n
C/C(=N\NC(N)=O)c1cccc(Cl)c1	x	x	n	n	n	38
